Our source for the Activity and EC50 values is ChEMBL document CHEMBL4368893, “2,2-Dimethyl-3,4-dihydro-2H-1,4-benzoxazines as isosteres of 2,2-dimethylchromans acting as inhibitors of insulin release and vascular smooth muscle relaxants” (Medchemcomm, 2019).

Assay [1] can be described thus: Inhibition of glucose-induced insulin release in rat pancreatic islets assessed as residual insulin secretion at 1 uM incubated for 90 mins incubated in presence of 16.7 mM glucose by radioimmunology assay. The class given is functional. A digest of the protocol: (§1)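 Islets isolated from adult fed Wistar rats by collagenase digestion, used fresh. Groups of 10 islets pre-incubated 30 min at 37 °C in bicarbonate salt medium with 2.8 mM glucose and 0.5% albumin, gassed O2/CO2 95:5. Then 90 min at 37 °C with 16.7 mM glucose plus compound. Insulin by RIA against rat insulin standard. Output is % of control secretion, mean ± SEM (n).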

Assay [2] in a line: Inhibition of glucose-induced insulin release in rat pancreatic islets assessed as residual insulin secretion at 10 uM incubated for 90 mins incubated in presence of 16.7 mM glucose by radioimmunology assay. Format: functional. Put shortly: as §1
For assay [3], the system named is Thoracic aorta. The assay can be described thus: Myorelaxant activity in rat thoracic aortic rings assessed as relaxation of 30 mM KCl-induced contraction by force-displacement transducer based assay relative to KCl. The class given is functional, tissue-based. Put shortly: (§2)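 Aortic rings from adult fed Wistar rats. Kept at 37 °C in oxygenated medium (95% O2/5% CO2) and equilibrated 60 min. Contraction raised with 30 or 80 mM KCl and recorded isometrically by force transducer. Drug added cumulatively, up to maximal relaxation or 200 µM. Response expressed as % of KCl contraction; EC50 from concentration–response curves, mean ± SEM (n).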

Assay [4] deals with Thoracic aorta. The assay can be described thus: Myorelaxant activity in rat thoracic aortic rings assessed as relaxation of 80 mM KCl-induced contraction by force-displacement transducer based assay relative to KCl. The class given is functional, tissue-based. A digest of the protocol: as §2
Assay [5] concerns Thoracic aorta. The assay can be described thus: Myorelaxant activity in rat thoracic aortic rings assessed as relaxation of 30 mM KCl-induced contraction in presence of 10 uM K-ATP channel blocker glibenclamide by force-displacement transducer based assay relative to KCl. Format: functional, tissue-based. A digest of the protocol:
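Wistar rat aortic rings in oxygenated medium at 37 °C, equilibrated 60 min, with 10 µM glibenclamide present throughout. Precontracted with 30 mM KCl; isometric tension recorded by transducer. Cumulative drug addition to maximal relaxation or 200 µM. Tension expressed as % of KCl response; EC50 (50% inhibition of plateau) from concentration–response curves.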

Bounds are passed on as bounds.

What is called EC50 is the midpoint of the concentration-response curve. As for `CC1(C)CN(NC(=O)Nc2ccc(C#N)cc2)c2cc(Cl)ccc2O1`, the Activity in assay [1] was found to be 79%; in assay [2], 43.1%. In addition, the EC50 in assay [3] stood at 3.7 µM.

As for `CC1(C)CN(NC(=O)Nc2cccc(Cl)c2)c2cc(Cl)ccc2O1`, the results for the Activity in assay [1] and in assay [2] were 92.5% and 46%, respectively. Further, the 50% effective concentration (EC50) in assay [3] turned out to be 9.9 µM.

In the case of `CC1(C)CN(NC(=S)Nc2cccc(Cl)c2)c2cc(Cl)ccc2O1`, the Activity in assay [2] is listed as 71.8%. Further, the EC50 in assay [3] is greater than 30 µM.

As to `CC1(C)CN(NC(=S)Nc2ccc(C#N)cc2)c2cc(Cl)ccc2O1`, the Activity in assay [1] amounted to 73.3%; in assay [2], 10.8%. For the same molecule, in assay [3], the concentration for a half-maximal effect (EC50) was greater than 30 µM.

For the molecule `CC1(C)CN(NC(=S)Nc2cccc(C#N)c2)c2cc(Cl)ccc2O1`, the Activity in assay [1] came to 83.1%; in assay [2], 27%. Further, the EC50 in assay [3] is greater than 30 µM.

Regarding `CC1(C)CN(NC(=S)Nc2ccc(Cl)cc2)c2cc(Cl)ccc2O1`, in assay [2], the Activity came out at 81.4%. For the same molecule, the EC50 in assay [3] was greater than 30 µM.

On to `CC1(C)CN(NC(=O)Nc2ccc(Cl)cc2)c2cc(Cl)ccc2O1`, for which the Activity in assay [1] was found to be 89.5%; in assay [2], 56.2%. In addition, the EC50 in assay [3] is 13.3 µM.

Take `CC1(C)CN(NC(=O)Nc2cccc(C#N)c2)c2cc(Cl)ccc2O1`: the Activity in assay [1] amounted to 79.5%; in assay [2], 35.7%. Also, the EC50 in assay [4] was 5 µM; in assay [3], 1.9 to 3.1 µM; in assay [5], 3.9 µM.
